Results taken from ChEMBL document CHEMBL1212734, “In vitro pharmacodynamics of levofloxacin and other aerosolized antibiotics under multiple conditions relevant to chronic pulmonary infection in cystic fibrosis” (2010).
Converted amounts (≈) assume the structure as drawn.

Legend:
Type in all cases: functional
Pseudomonas aeruginosa [1] = assay: Antibacterial activity against Pseudomonas aeruginosa by broth dilution method
How it was run: (§1)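 Broth microdilution MIC per CLSI reference method; twofold serial dilutions in cation-adjusted Mueller-Hinton broth. […] Endpoint read by OD600 and confirmed visually.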

[2] = system: Stenotrophomonas maltophilia; assay: Antibacterial activity against Stenotrophomonas maltophilia by broth dilution method
[3] = system: Achromobacter xylosoxidans; assay: Antibacterial activity against Alcaligenes xylosoxidans by broth dilution method
Staphylococcus aureus = assay: Antibacterial activity against methicillin-sensitive Staphylococcus aureus by broth dilution method
Pseudomonas aeruginosa [4] = assay: Antibacterial activity against Pseudomonas aeruginosa PA1054 by broth dilution method; how it was run: as §1
Pseudomonas aeruginosa [5] = assay: Antibacterial activity against Pseudomonas aeruginosa PA5043 assessed as inhibition of biofilm formation by microtiter plate reader assay
How it was run: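 Biofilms of cystic fibrosis P. aeruginosa isolates were grown and tested by a previously described method. The endpoint was the biofilm inhibitory concentration, the drug level that prevents biofilm cell growth, compared against planktonic broth-microdilution MICs.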

Pseudomonas aeruginosa [6] = assay: Antibacterial activity against Pseudomonas aeruginosa ATCC 27853 assessed as inhibition of biofilm formation by microtiter plate reader assay
Pseudomonas aeruginosa [7] = assay: Antibacterial activity against Pseudomonas aeruginosa PA881 by broth dilution method; how it was run: as §1
Pseudomonas aeruginosa [8] = assay: Antibacterial activity against Pseudomonas aeruginosa PA5026 by broth dilution method; how it was run: as §1
Pseudomonas aeruginosa [9] = assay: Antibacterial activity against Pseudomonas aeruginosa PA5020 by broth dilution method
Pseudomonas aeruginosa [10] = assay: Antibacterial activity against Pseudomonas aeruginosa PA1042 assessed as time required for reduction of bacterial load to 3 log CFU/ml at 0.2 mg/ml up to 48 hrs by time-kill assay
How it was run: (§2)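 Overnight cultures were diluted and grown at 37°C to OD600 ≈0.3, then set at 5 × 10^5–1 × 10^6 CFU/ml in 10 ml CAMHB. Drug was added at 0.2, 0.6 or 2.0 mg/ml, and cultures were shaken at 37°C. Samples taken at 0, 0.5, 1, 2, 4, 8 and 24 h were washed twice in CAMHB, diluted in saline and plated on Mueller-Hinton agar. Plates were incubated up to 48 h before colony counting.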

Pseudomonas aeruginosa [11] = assay: Antibacterial activity against Pseudomonas aeruginosa PA880 assessed as time required for reduction of bacterial load to 3 log CFU/ml at 0.2 mg/ml up to 48 hrs by time-kill assay; how it was run: as §2
Pseudomonas aeruginosa [12] = assay: Antibacterial activity against Pseudomonas aeruginosa PA881 assessed as time required for reduction of bacterial load to 3 log CFU/ml at 0.2 mg/ml up to 48 hrs by time-kill assay; how it was run: as §2
Pseudomonas aeruginosa [13] = assay: Antibacterial activity against Pseudomonas aeruginosa PA5026 assessed as time required for reduction of bacterial load to 3 log CFU/ml at 0.2 mg/ml up to 48 hrs by time-kill assay; how it was run: as §2
Pseudomonas aeruginosa [14] = assay: Antibacterial activity against Pseudomonas aeruginosa PA876 assessed as time required for reduction of bacterial load to 3 log CFU/ml at 0.2 mg/ml up to 48 hrs by time-kill assay; how it was run: as §2
Pseudomonas aeruginosa [15] = assay: Antibacterial activity against Pseudomonas aeruginosa PA861 assessed as time required for reduction of bacterial load to 3 log CFU/ml at 0.2 mg/ml up to 48 hrs by time-kill assay; how it was run: as §2
Pseudomonas aeruginosa [16] = assay: Antibacterial activity against Pseudomonas aeruginosa PA5020 assessed as time required for reduction of bacterial load to 3 log CFU/ml at 0.2 mg/ml up to 48 hrs by time-kill assay; how it was run: as §2
Pseudomonas aeruginosa [17] = assay: Antibacterial activity against Pseudomonas aeruginosa ATCC 27853 assessed as time required for reduction of bacterial load to 3 log CFU/ml at 0.2 mg/ml up to 48 hrs by time-kill assay
Pseudomonas aeruginosa [18] = assay: Antibacterial activity against Pseudomonas aeruginosa PA1054 assessed as time required for reduction of bacterial load to 3 log CFU/ml at 0.6 mg/ml up to 48 hrs by time-kill assay; how it was run: as §2
Pseudomonas aeruginosa [19] = assay: Antibacterial activity against Pseudomonas aeruginosa PA1042 assessed as time required for reduction of bacterial load to 3 log CFU/ml at 0.6 mg/ml up to 48 hrs by time-kill assay; how it was run: as §2
Pseudomonas aeruginosa [20] = assay: Antibacterial activity against Pseudomonas aeruginosa PA5043 assessed as time required for reduction of bacterial load to 3 log CFU/ml at 0.6 mg/ml up to 48 hrs by time-kill assay; how it was run: as §2
Pseudomonas aeruginosa [21] = assay: Antibacterial activity against Pseudomonas aeruginosa PA880 assessed as time required for reduction of bacterial load to 3 log CFU/ml at 0.6 mg/ml up to 48 hrs by time-kill assay; how it was run: as §2
Pseudomonas aeruginosa [22] = assay: Antibacterial activity against Pseudomonas aeruginosa PA1036 assessed as time required for reduction of bacterial load to 3 log CFU/ml at 0.6 mg/ml up to 48 hrs by time-kill assay; how it was run: as §2
Pseudomonas aeruginosa [23] = assay: Antibacterial activity against Pseudomonas aeruginosa PA5026 assessed as time required for reduction of bacterial load to 3 log CFU/ml at 0.6 mg/ml up to 48 hrs by time-kill assay; how it was run: as §2
Pseudomonas aeruginosa [24] = assay: Antibacterial activity against Pseudomonas aeruginosa PA861 assessed as time required for reduction of bacterial load to 3 log CFU/ml at 0.6 mg/ml up to 48 hrs by time-kill assay; how it was run: as §2
Pseudomonas aeruginosa [25] = assay: Antibacterial activity against Pseudomonas aeruginosa PA1054 assessed as time required for reduction of bacterial load to 3 log CFU/ml at 2 mg/ml up to 48 hrs by time-kill assay; how it was run: as §2
Pseudomonas aeruginosa [26] = assay: Antibacterial activity against Pseudomonas aeruginosa PA899 assessed as time required for reduction of bacterial load to 3 log CFU/ml at 2 mg/ml up to 48 hrs by time-kill assay; how it was run: as §2
Pseudomonas aeruginosa [27] = assay: Antibacterial activity against Pseudomonas aeruginosa PA1022 assessed as time required for reduction of bacterial load to 3 log CFU/ml at 2 mg/ml up to 48 hrs by time-kill assay; how it was run: as §2
Pseudomonas aeruginosa [28] = assay: Antibacterial activity against Pseudomonas aeruginosa PA1042 assessed as time required for reduction of bacterial load to 3 log CFU/ml at 2 mg/ml up to 48 hrs by time-kill assay; how it was run: as §2
Pseudomonas aeruginosa [29] = assay: Antibacterial activity against Pseudomonas aeruginosa PA880 assessed as time required for reduction of bacterial load to 3 log CFU/ml at 2 mg/ml up to 48 hrs by time-kill assay; how it was run: as §2
Pseudomonas aeruginosa [30] = assay: Antibacterial activity against Pseudomonas aeruginosa PA1036 assessed as time required for reduction of bacterial load to 3 log CFU/ml at 2 mg/ml up to 48 hrs by time-kill assay; how it was run: as §2
Pseudomonas aeruginosa [31] = assay: Antibacterial activity against Pseudomonas aeruginosa PA5026 assessed as time required for reduction of bacterial load to 3 log CFU/ml at 2 mg/ml up to 48 hrs by time-kill assay; how it was run: as §2
Pseudomonas aeruginosa [32] = assay: Antibacterial activity against Pseudomonas aeruginosa PA876 assessed as time required for reduction of bacterial load to 3 log CFU/ml at 2 mg/ml up to 48 hrs by time-kill assay; how it was run: as §2
Pseudomonas aeruginosa [33] = assay: Antibacterial activity against Pseudomonas aeruginosa PA861 assessed as time required for reduction of bacterial load to 3 log CFU/ml at 2 mg/ml up to 48 hrs by time-kill assay; how it was run: as §2

SMILES	MIC50 (Pseudomonas aeruginosa [1])	MIC90 (Pseudomonas aeruginosa [1])	MIC50 [2]	MIC90 [2]	MIC50 [3]	MIC90 [3]	MIC50 (Staphylococcus aureus)	MIC90 (Staphylococcus aureus)	MIC (Pseudomonas aeruginosa [4])	BBC (Pseudomonas aeruginosa [5])	BBC (Pseudomonas aeruginosa [6])	MIC50 (Pseudomonas aeruginosa [7])	MIC (Pseudomonas aeruginosa [8])	MIC (Pseudomonas aeruginosa [9])	Time (Pseudomonas aeruginosa [10])	Time (Pseudomonas aeruginosa [11])	Time (Pseudomonas aeruginosa [12])	Time (Pseudomonas aeruginosa [13])	Time (Pseudomonas aeruginosa [14])	Time (Pseudomonas aeruginosa [15])	also measured
C[C@H]1[C@H](NC(=O)/C(=N\OC(C)(C)C(=O)O)c2csc(N)n2)C(=O)N1S(=O)(=O)O [AZTREONAM]	4 µg/mL (≈ 9.19 µM)	128 µg/mL (≈ 294 µM)	> 128 µg/mL	> 128 µg/mL	64 µg/mL (≈ 147 µM)	> 128 µg/mL	> 128 µg/mL	> 128 µg/mL	8 µg/mL (≈ 18.4 µM)	>64 µg/mL	>256 µg/mL	2 µg/mL (≈ 4.59 µM)	> 128 µg/mL	64 µg/mL (≈ 147 µM)	8 h	4 h	8 h	>24 h	>24 h	>24 h	Time (Pseudomonas aeruginosa [16]): >24 h; Time (Pseudomonas aeruginosa [17]): 24 h; Time (Pseudomonas aeruginosa [18]): 24 h; Time (Pseudomonas aeruginosa [19]): 4 h; Time (Pseudomonas aeruginosa [20]): 2 h; Time (Pseudomonas aeruginosa [21]): 4 h; Time (Pseudomonas aeruginosa [22]): 24 h; Time (Pseudomonas aeruginosa [23]): >24 h; Time (Pseudomonas aeruginosa [24]): >24 h; Time (Pseudomonas aeruginosa [25]): 24 h; Time (Pseudomonas aeruginosa [26]): 24 h; Time (Pseudomonas aeruginosa [27]): 24 h; Time (Pseudomonas aeruginosa [28]): 2 h; Time (Pseudomonas aeruginosa [29]): 4 h; Time (Pseudomonas aeruginosa [30]): 24 h; Time (Pseudomonas aeruginosa [31]): >24 h; Time (Pseudomonas aeruginosa [32]): >24 h; Time (Pseudomonas aeruginosa [33]): 24 h
C[C@H]1COc2c(N3CCN(C)CC3)c(F)cc3c(=O)c(C(=O)O)cn1c23.C[C@H]1COc2c(N3CCN(C)CC3)c(F)cc3c(=O)c(C(=O)O)cn1c23.O [LEVOFLOXACIN]	2 µg/mL	8 µg/mL	2 µg/mL	8 µg/mL	4 µg/mL	16 µg/mL	0.125 µg/mL	0.25 µg/mL	0.5 µg/mL	1 µg/mL	2 µg/mL	4 µg/mL	8 µg/mL	16 µg/mL	<=0.5 hr	<=0.5 hr	<=0.5 hr	<=0.5 hr	<=0.5 hr	<=0.5 hr	Time (Pseudomonas aeruginosa [16]): 4 h; Time (Pseudomonas aeruginosa [17]): <=0.5 hr; Time (Pseudomonas aeruginosa [18]): <=0.5 hr; Time (Pseudomonas aeruginosa [19]): <=0.5 hr; Time (Pseudomonas aeruginosa [20]): <=0.5 hr; Time (Pseudomonas aeruginosa [21]): <=0.5 hr; Time (Pseudomonas aeruginosa [22]): <=0.5 hr; Time (Pseudomonas aeruginosa [23]): <=0.5 hr; Time (Pseudomonas aeruginosa [24]): <=0.5 hr; Time (Pseudomonas aeruginosa [25]): <=0.5 hr; Time (Pseudomonas aeruginosa [26]): <=0.5 hr; Time (Pseudomonas aeruginosa [27]): <=0.5 hr; Time (Pseudomonas aeruginosa [28]): <=0.5 hr; Time (Pseudomonas aeruginosa [29]): <=0.5 hr; Time (Pseudomonas aeruginosa [30]): <=0.5 hr; Time (Pseudomonas aeruginosa [31]): <=0.5 hr; Time (Pseudomonas aeruginosa [32]): <=0.5 hr; Time (Pseudomonas aeruginosa [33]): <=0.5 hr
NC[C@H]1O[C@H](O[C@H]2[C@H](O)[C@@H](O[C@H]3O[C@H](CO)[C@@H](O)[C@H](N)[C@H]3O)[C@H](N)C[C@@H]2N)[C@H](N)C[C@@H]1O [TOBRAMYCIN]	2 µg/mL (≈ 4.28 µM)	> 32 µg/mL	> 32 µg/mL	> 32 µg/mL	> 32 µg/mL	> 32 µg/mL	0.125 µg/mL (≈ 0.267 µM)	32 µg/mL (≈ 68.4 µM)	0.25 µg/mL (≈ 0.535 µM)	8 µg/mL	1 µg/mL	2 µg/mL (≈ 4.28 µM)	32 µg/mL (≈ 68.4 µM)	8 µg/mL (≈ 17.1 µM)	1 h	<=0.5 hr	<=0.5 hr	2 h	4 h	8 h	Time (Pseudomonas aeruginosa [16]): 4 h; Time (Pseudomonas aeruginosa [17]): <=0.5 hr; Time (Pseudomonas aeruginosa [18]): <=0.5 hr; Time (Pseudomonas aeruginosa [19]): 1 h; Time (Pseudomonas aeruginosa [20]): 1 h; Time (Pseudomonas aeruginosa [21]): <=0.5 hr; Time (Pseudomonas aeruginosa [22]): <=0.5 hr; Time (Pseudomonas aeruginosa [23]): 1 h; Time (Pseudomonas aeruginosa [24]): 8 h; Time (Pseudomonas aeruginosa [25]): <=0.5 hr; Time (Pseudomonas aeruginosa [26]): <=0.5 hr; Time (Pseudomonas aeruginosa [27]): 4 h; Time (Pseudomonas aeruginosa [28]): <=0.5 hr; Time (Pseudomonas aeruginosa [29]): <=0.5 hr; Time (Pseudomonas aeruginosa [30]): <=0.5 hr; Time (Pseudomonas aeruginosa [31]): <=0.5 hr; Time (Pseudomonas aeruginosa [32]): 4 h; Time (Pseudomonas aeruginosa [33]): 4 h
